# Assay outcomes (PubChem)
# Compounds with a hit are over-represented: about 4.6% of the library has one in this group of screens.
# OX1R antag-1 = human HCRTR1 antagonism | O43613 | CHO/OX1R cells, Fluo-8 calcium fluorescence, orexin A | inhibition, % at 5 µM | hit rate 0.43% among 330,000;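 active = inhibition above its plate's threshold, mean inhibition of all tested compounds on the plate plus 3 SD, cut at about 37% in these data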;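 also: 0% = orexin A challenge wells and 100% = SB-334867-A antagonist wells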
# Target sequence (O43613 whole entry, looked up): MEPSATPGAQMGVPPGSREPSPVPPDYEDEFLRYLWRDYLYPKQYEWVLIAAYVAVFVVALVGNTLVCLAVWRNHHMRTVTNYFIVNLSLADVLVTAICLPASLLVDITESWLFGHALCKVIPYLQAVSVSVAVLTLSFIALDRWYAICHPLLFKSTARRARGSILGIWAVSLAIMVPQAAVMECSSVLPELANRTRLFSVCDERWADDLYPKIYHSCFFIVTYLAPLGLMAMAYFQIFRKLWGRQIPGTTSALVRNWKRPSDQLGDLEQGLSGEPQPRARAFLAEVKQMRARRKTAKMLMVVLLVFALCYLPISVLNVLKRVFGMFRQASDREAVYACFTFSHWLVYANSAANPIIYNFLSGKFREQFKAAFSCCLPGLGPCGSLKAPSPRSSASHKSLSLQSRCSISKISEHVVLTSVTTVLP
# GPR7 antagonist = blocks human GPR7 receptor signaling. P48145. GPR7-expressing cells, fluorescence antagonist assay. inhibition, % at 4.4 µM. hit rate 1.1% among 290,000; in the data active = inhibition above about 16%, passing the limit was not always enough;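 also: cells stimulated with the agonist NPW; 0% = agonist with vehicle and 100% = vehicle without agonist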
# Target sequence (P48145 whole entry, looked up): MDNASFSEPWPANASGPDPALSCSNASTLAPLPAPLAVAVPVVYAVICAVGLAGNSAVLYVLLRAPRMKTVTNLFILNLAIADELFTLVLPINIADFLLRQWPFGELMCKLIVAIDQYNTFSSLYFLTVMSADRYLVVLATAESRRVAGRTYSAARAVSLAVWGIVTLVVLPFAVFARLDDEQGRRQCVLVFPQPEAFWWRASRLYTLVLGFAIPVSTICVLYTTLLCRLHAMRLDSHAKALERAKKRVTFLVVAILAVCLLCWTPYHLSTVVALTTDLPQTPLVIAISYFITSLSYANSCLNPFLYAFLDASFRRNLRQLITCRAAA
# CHO parental Ca = counter-screen for OX1R antagonists: effect in parental CHO cells; inhibition, % at 5.6 µM; hit rate 0.63% among 330,000; parental CHO-K1, ATP-induced calcium, Fluo-8 fluorescence;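 active = inhibition above that plate's mean sample inhibition plus 3 SD, cut at about 26% in these data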;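 also: 0% = ATP-challenged DMSO wells and 100% = DMSO wells without ATP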
#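 Test system: untransfected parental CHO cell line. Compound: one dose, 5.6 µM nominal. Detection: intracellular calcium via Fluo-8 no-wash fluorescent dye. Measure: % inhibition. Benchmarks: ATP-challenged DMSO wells low, unchallenged DMSO wells high.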
# OX1R antag-2 = antagonists of human orexin 1 receptor (OX1R) | O43613 | OX1R-expressing cells, FRET antagonist read-out | inhibition, % at 6.6 µM | hit rate 1.8% among 330,000; in the data active = inhibition mostly above about 38%, no sharp cut-off; inactive = mostly below about 40%;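 also: 0% = agonist challenge alone and 100% = reference antagonist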
# TAAR1 antag = antagonists of human TAAR1 | inhibition, % at 3 µM | Q96RJ0 | CHO RD-HGA16 TAAR1, Fluo-8 calcium fluorescence, antagonist | hit rate 1.5% among 360,000;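 active = inhibition above a per-plate cutoff, the mean inhibition of test compounds on that plate plus 3 SD, cut at about 49% in these data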;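 also: 0% = DMSO plus EC80 beta-PEA response and 100% = DMSO alone without agonist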
#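 Test system – hTAAR1-expressing CHO RD-HGA16 cells, Gα16-coupled · Reagent – β-PEA at EC80 concentration, post-compound challenge · Compound dosing – 3 µM, single point · Timing – 140 s kinetic read after compound, 140 s after agonist · Detection – Fluo-8 intracellular calcium dye fluorescence, real-time kinetic reads · Control set – DMSO and EC80 PEA controls · Repeats – n of 1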
# TAAR1 agonist = human TAAR1 agonism; CHO RD-HGA16 TAAR1, Fluo-8 calcium fluorescence; vehicle wells 0%, saturating PEA agonist 100%; activation, % at 3 µM; hit rate 0.99% among 360,000; AID 624467;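 active = activation above the mean activation of all test compounds in the run plus 3 SD, cut at about 38% in these data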
#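 System: CHO-derived RD-HGA16 cells with stable Gα16 and human TAAR1. Times: 17-24 h plating, Fluo-8 75 min 37 °C, 30 min RT. Measured by: calcium-sensitive Fluo-8 signal, excitation 470-495, emission 515-575 nm. Read-out basis: % activation relative to PEA EC100 response. Control set: DMSO and PEA EC100. Repeats: no replicates (n 1).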
# GPR7 antag cf = confirmation of human GPR7 antagonists. inhibition, % at 4.4 µM. hit rate 52% among 2,400. GPR7-expressing cells, calcium fluorescence antagonist mode. shares compounds with GPR7 antagonist; in the data active = inhibition above about 24%;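 also: stimulated with the GPR7 agonist NPW; 0% = agonist plus vehicle and 100% = vehicle alone without agonist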
# MCHR1 antag = antagonizes human MCHR1, a GPR7 antagonist counter-screen; shares compounds with GPR7 antagonist; MCHR1-expressing cells, fluorescence antagonist assay; inhibition, % at 4.4 µM; hit rate 62% among 2,400; in the data active = inhibition above about 22%;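 also: 0% = vehicle with agonist and 100% = vehicle without agonist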
# * marks the source's active call; other numbers are inactive results; nt = not tested or not shown.
SMILES,OX1R antag-1,GPR7 antagonist,CHO parental Ca,OX1R antag-2,TAAR1 antag,TAAR1 agonist,GPR7 antag cf,MCHR1 antag
COc1ccc(CCNC(=O)c2ccc3c(c2)N(Cc2ccc(F)cc2)CCS3)cc1OC,-17.7,28.8*,-12.8,32.5,59.4*,-1.4,31.1*,50.4*
CSc1ccccc1OCc1cc(C(=O)N2CCC(Oc3cccnc3)CC2)no1,2.6,28.2*,2.5,26.2,21.0,2.8,14.1,47.5*
CCN(CC)C(=O)c1oc2ccc(S(=O)(=O)N3CCCCCC3)cc2c1C,-3.4,0.8,-19.3,19.3,-11.9,5.5,nt,nt
CCCCc1noc2c1/C(=N\O)CC(c1ccccc1)C2 (configuration not stated),5.4,41.0*,14.8,11.5,-5.6,-0.4,36.5*,23.5*
Cc1cccc(CCN(Cc2cc3cccc(C)c3[nH]c2=O)C(=O)N2CCOCC2)c1,-36.4,-8.9,-20.8,13.0,13.2,18.4,nt,nt
Nc1n[nH]c2c1C1(CCCC1)Cc1ccccc1-2,-14.6,3.0,-3.9,30.8,-5.7,10.0,nt,nt
Fc1ccc(C2CCNCC2COc2ccc3c(c2)OCO3)cc1 (configuration not stated),4.4,28.4*,1.6,-4.8,-6.7,12.5,35.8*,28.2*
Cc1ccc(S(=O)(=O)NCc2ccc3c(c2)OCO3)cc1C,-9.6,12.9,1.0,33.5,9.7,-1.7,nt,nt
Cc1cccc2cc(C3CC(c4ccco4)=NN3S(C)(=O)=O)c(Cl)nc12 (configuration not stated),-5.9,21.9*,-16.6,10.0,-3.5,2.0,2.4,11.5
COc1ccc([C@@H]2[C@@H]3C(=O)N(C(C)(C)C)C(=O)[C@@H]3[C@]3(CC(C)C)C(=O)N(c4ccc(C(F)(F)F)cc4)C(=O)N23)cc1,-11.6,6.1,-6.0,8.7,2.2,3.5,nt,nt
CCCC(=O)Nc1c(-c2ccc(C)cc2)c(=O)c2ccccc2n1C,nt,4.2,nt,nt,-24.4,1.7,nt,nt
Cc1noc(C)c1CSc1nc2ccccc2n1CCc1ccccc1,19.6,26.0*,-19.0,36.4,-24.8,0.6,-2.8,9.8
Cc1nnc(SCCC(=O)Nc2ccc(F)cc2)s1,-0.1,-1.8,-4.8,21.2,8.8,5.0,nt,nt
CCNC(=S)N1CCN(c2ccc([N+](=O)[O-])cc2)CC1,-20.3,27.2*,-4.6,47.0,-1.6,11.6,9.6,12.2
CN(C)S(=O)(=O)Oc1ccsc1C(=O)Nc1ccc(Cl)c(Cl)c1,-8.8,27.8*,-18.8,7.3,23.3,16.1,21.4,58.1*
O=C(CCCCCn1c(=S)[nH]c2cc3c(cc2c1=O)OCO3)NCCc1ccccc1,-15.8,-1.0,-2.4,16.7,-19.4,34.0,nt,nt
Cc1cc2oc(=O)cc(CNc3ccccc3F)c2cc1O,-19.7,38.0*,3.6,14.7,6.1,3.6,44.1*,68.1*
Cc1cccc(N2CC(c3nc4ccccc4n3C)CC2=O)c1C (configuration not stated),-21.6,-4.1,-7.5,2.8,5.1,4.0,nt,nt
O=C(c1ccccc1)N(NC(=O)C(O)(c1ccccc1)c1ccccc1)c1cccc(F)c1,-22.0,37.0*,-7.5,7.5,7.6,1.4,14.8,64.1*
CCn1c2ccccc2c2cc(NC(=O)c3cc(OC)c(OC)c(OC)c3)ccc21,3.4,10.0,-12.0,17.1,13.7,-3.5,nt,nt
CO/N=C/Cc1c([N+](=O)[O-])c(C)nn1C,-17.9,27.7*,-3.0,8.5,-5.9,1.3,-6.9,-10.8
Cc1ccccc1CN(c1ccc(C(=O)Nc2cccnc2)cc1)S(C)(=O)=O,-13.1,9.2,-6.9,13.0,6.5,4.6,nt,nt
O=C(COC(=O)c1cc([N+](=O)[O-])ccc1N1CCOCC1)NCc1ccc(Cl)cc1Cl,-17.6,23.5*,-8.1,49.6,-3.8,-0.3,34.5*,35.8*
COc1cc(CNc2ccccc2Oc2cc(=O)n(C)c(=O)n2C)cc(OC)c1OC,-17.0,37.0*,-6.9,16.3,8.3,3.2,24.9*,24.4*
CCN1CCN(CC(=O)Nc2sc3c(c2C#N)CCC(C)C3)CC1 (configuration not stated),-80.5,-1.5,-37.1,19.6,-3.1,4.0,nt,nt
SMILES,OX1R antag-1,GPR7 antagonist,CHO parental Ca,OX1R antag-2,TAAR1 antag,TAAR1 agonist,GPR7 antag cf,MCHR1 antag
O=C(NCc1ccccc1)C1(C(F)(F)F)C/C(=C/CCO)CCCO1 (configuration not stated),-11.6,nt,-16.9,14.2,7.4,10.3,nt,nt
CCc1onc(C)c1C(=O)Nc1cc(C)ccc1OC,-24.7,-3.6,-1.9,6.2,7.8,10.2,nt,nt
O=C(CNC(=S)N(CCCN1CCOCC1)Cc1cccs1)NCCCN1CCOCC1,-18.6,-7.0,-5.0,17.9,-5.4,-0.7,nt,nt
COc1ccccc1N(C(=O)c1ccco1)C(C(=O)NC1CCCCC1)c1cc(OC)c(OC)c(OC)c1 (configuration not stated),-23.5,33.5*,-22.9,41.7*,-5.1,-0.8,37.1*,9.4
Cn1cnnc1SCC(=O)Nc1ccc2nc(SCc3ccccc3Cl)sc2c1,-23.4,2.4,-17.7,18.3,1.8,17.7,nt,nt
CC1CCCC(NC(=O)CNC(=S)N(Cc2ccccc2)Cc2cccs2)C1C (configuration not stated),-20.5,21.6*,-14.7,31.7,0.1,0.2,32.0*,24.1*
Cn1c(Oc2ccccc2NCc2cc(Br)ccc2O)cc(=O)n(C)c1=O,-1.2,10.3,-19.2,32.0,-8.4,21.7,nt,nt
CCC(C)N(C(=O)CSc1nc(C)c(C)c(C)c1C#N)C1CCS(=O)(=O)C1 (configuration not stated),3.5,nt,-20.4,5.3,-3.7,0.3,nt,nt
CCCCNCCCOc1cccc(Cl)c1Cl,-12.7,35.2*,-9.2,15.6,-13.5,37.9*,14.5,11.0
CC(OC(=O)c1ccc(Cl)c(S(=O)(=O)Nc2ccc(F)cc2)c1)C(=O)NC(N)=O (configuration not stated),-8.8,8.3,-0.3,10.7,-22.6,2.9,nt,nt
COC(=O)c1sc(N)c(C(=O)OC)c1COC(=O)c1c(C)noc1C,-24.9,23.0*,-7.9,8.5,-12.9,5.8,8.6,14.9
O=C(Nc1ccc(Cl)c(Cl)c1)Nc1ccon1,11.4,35.2*,13.0,-1.2,14.1,23.1,34.8*,65.1*
CCOC(=O)C1=C(c2ccccc2)NC(=O)NC1c1ccc(O)c(Cl)c1 (configuration not stated),9.3,74.6*,-3.5,7.6,40.6,0.8,66.1*,49.0*
CN(C(=O)/C=C/c1ccc([N+](=O)[O-])s1)c1ccccc1,-11.8,24.7*,-17.7,18.7,1.9,13.1,20.5,9.8
CC(=O)Nc1ccc(S(=O)(=O)N(C)CC(=O)NNC(=O)c2cccs2)cc1,-1.3,nt,-0.9,-1.1,-6.3,1.3,nt,nt
COc1cc(/C=C(/C#N)c2nc3ccccc3[nH]2)ccc1OCc1ccc(C(=O)O)o1,-7.5,1.8,-8.9,18.8,6.8,3.7,nt,nt
